Format in all cases: functional
Test [1] has as its system Candida albicans. In words: Antifungal activity against Candida albicans ATCC 6019 after 48 hrs by broth microdilution technique. Particulars: ATCC 6019, 48 h. A general note: Broth dilution looks for growth in wells or tubes with falling amounts of substance.
Test [2] relates to Candida albicans. In words: Antifungal activity against Candida albicans ATCC 10453 after 48 hrs by broth microdilution technique. Particulars: ATCC 10453, 48 h.
Test [3] deals with Candida albicans. In words: Antifungal activity against Candida albicans MTCC 183 after 48 hrs by broth microdilution technique. The settings on record: MTCC 183, 48 h.
Test [4] has as its system Candida albicans. In words: Antifungal activity against Candida albicans ATCC 66027 after 48 hrs by broth microdilution technique. The settings on record: ATCC 66027, 48 h.
For test [5], the system named is Candida albicans. Kind of test: Antifungal activity against Candida albicans ATCC 10231 after 48 hrs by broth microdilution technique. The settings on record: ATCC 10231, 48 h.
The test system of test [6] is Candida parapsilosis. In words: (§1) Antifungal activity against Candida parapsilosis ATCC 22019 after 48 hrs by broth microdilution technique. Particulars: Lodderomyces parapsilosis, ATCC 22019, 48 h.
The subject of test [7] is Candida albicans. In words: Antifungal activity against Candida albicans MTCC 1346 after 48 hrs by broth microdilution technique. The settings on record: MTCC 1346, 48 h.
Test [8] relates to Pichia kudriavzevii. In words: Antifungal activity against Candida krusei ATCC 6258 after 48 hrs by broth microdilution technique. Particulars: ATCC 6258, 48 h.
Test [9] concerns Candida albicans. Kind of test: Antifungal activity against Candida albicans after 48 hrs by broth microdilution technique.
Test [10] has as its system Cryptococcus neoformans. In words: Antifungal activity against Cryptococcus neoformans after 48 hrs by broth microdilution technique.
Test [11] deals with Trichophyton mentagrophytes. Kind of test: Antifungal activity against Trichophyton mentagrophytes after 48 hrs by broth microdilution technique.
In test [12] the test system is Aspergillus fumigatus. In words: Antifungal activity against Aspergillus fumigatus after 48 hrs by broth microdilution technique.
The subject of test [13] is Candida parapsilosis. The description is as §1. The settings on record: for MIC: Lodderomyces parapsilosis, ATCC 22019, 48 h.
For test [14], the system named is Sperm. In words: (§2) Spermicidal activity in liquefied human semen assessed as drug level required to kill 100% sperm in 20 seconds.
For test [15], the system named is Sporothrix schenckii. Kind of test: Antifungal activity against Sporothrix schenckii after 48 hrs by broth microdilution technique.
In test [16] the test system is Trichomonas vaginalis. Kind of test: Antitrichomonas activity against Trichomonas vaginalis after 48 hrs by trypan blue staining. In a few lines: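 Trichomonas vaginalis was grown in TYM medium and used in log phase, one day after routine subculture. Compounds in DMSO stock were serially diluted in TYM medium, with DMSO/TYM as vehicle control. Wells received 5 × 10³ trophozoites and were incubated anaerobically at 37 °C. Viability was scored daily by trypan blue and cell counts, and MIC was read at 48 h. Finer dilutions were then retested, and the final MIC was taken from a concentration versus viable-trophozoite-number curve.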

Test [17] in a line: as §2.

Consider 6 compounds from ChEMBL document CHEMBL1158173, “Carbodithioic acid esters of fluoxetine, a novel class of dual-function spermicides” (2008).

Converted amounts (≈) assume the structure as drawn. The source made the active and inactive calls.

Take `OC(Cn1cncn1)(Cn1cncn1)c1ccc(F)cc1F` [FLUCONAZOLE]: the MIC (as a rule, the smallest concentration in the dilution series that meets the test's criterion for growth inhibition) in [1] came to 0.25 µg/mL (≈ 0.816 µM); in test [2] it was 1 µg/mL (≈ 3.27 µM); in test [3], 0.5 µg/mL (≈ 1.63 µM); in test [4], 0.25 µg/mL (≈ 0.816 µM); in test [5], 1 µg/mL (≈ 3.27 µM); in test [6] it was 1 µg/mL (≈ 3.27 µM). For the same compound, the MIC in test [7] was determined as 2 µg/mL (≈ 6.53 µM); in test [8], 4 µg/mL (≈ 13.1 µM); in test [9], 0.5 µg/mL (≈ 1.63 µM).

On to `CN(CCC(Oc1ccc(C(F)(F)F)cc1)c1ccccc1)CC(O)CSC(=S)N1CCCC1` (centres undefined), for which the outcome in test [10], in [11], in [12], in [13], in [14] and in [15] was inactive. Besides, in test [9], the result was inactive.

Regarding `Cc1ncc([N+](=O)[O-])n1CCO` [METRONIDAZOLE], the outcome in test [10], in [11], in [12], in [13], in test [14] and in test [15] was inactive. For the same compound, the outcome in test [9] was inactive. In test [16], this compound showed an MIC of 0.54 µg/mL (≈ 3.16 µM).

Regarding `CN(CCC(Oc1ccc(C(F)(F)F)cc1)c1ccccc1)C(=S)SCCN1CCOCC1` (centres undefined), the outcome in [10], in [11], in [12], in test [13], in test [14] and in [15] was inactive. Further, the outcome in [9] was inactive.

Consider `CN(CCC(Oc1ccc(C(F)(F)F)cc1)c1ccccc1)C(=S)SCCN1CCCC1` (centres undefined), for which the MIC in test [1] is 6.25 µg/mL (≈ 12.9 µM); in test [10], 3.12 µg/mL (≈ 6.46 µM); in [2], 6.25 µg/mL (≈ 12.9 µM); in test [11], 12.5 µg/mL (≈ 25.9 µM); in test [3], 3.12 µg/mL (≈ 6.47 µM); in test [12], 12.5 µg/mL (≈ 25.9 µM). The MIC stood at 6.25 µg/mL (≈ 12.9 µM) in test [4]; 6.25 µg/mL (≈ 12.9 µM) in test [5]; 3.12 µg/mL (≈ 6.47 µM) in [6]; 6.25 µg/mL (≈ 12.9 µM) in test [7]; 3.12 µg/mL (≈ 6.46 µM) in test [13]; 6.25 µg/mL (≈ 12.9 µM) in test [8]. For the same compound, the MIC in test [16] was 14 µg/mL (≈ 29 µM); in test [15], 25 µg/mL (≈ 51.8 µM); in [9], 6.25 µg/mL (≈ 12.9 µM). For the same compound, the MEC in test [17] worked out at 0.05%.

In the case of `CN(CCC(Oc1ccc(C(F)(F)F)cc1)c1ccccc1)CC(O)CSC(=S)N1CCOCC1` (centres undefined), the outcome in test [10], in test [12], in [14] and in test [9] was inactive. The MIC in [11] came to 12.5 µg/mL (≈ 23.6 µM); in test [13], 50 µg/mL (≈ 94.6 µM); in test [15], 25 µg/mL (≈ 47.3 µM).
